Results on 1 compound are retold here after ChEMBL document CHEMBL4396917, “Synthesis and biological evaluation of novel benzylidene-succinimide derivatives as noncytotoxic antiangiogenic inhibitors with anticolorectal cancer activity in vivo” (Eur J Med Chem, 2019).

Structures are written as SMILES. Calls of active or inactive are those of the source. The rule behind the calls is not given here.

The subject of data set [1] is HT-29. As to the kind of experiment: Antiangiogenic activity in human HT-29 cells assessed as decrease in secreted MMP9 activity at 1 to 20 uM after 24 hrs by gelatin zymography. Type of data set: functional, cell-based. In a few lines:
(§1)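 HT29 cells treated 1, 5, 10 or 20 μM for 24 h; supernatant run non-reducing on 10% SDS-PAGE with 2% gelatin; SDS removed with 2% Triton X-100, gel incubated 48 h at 37°C in Tris pH 7.5/NaCl/CaCl2 buffer, Coomassie stained; clear MMP-2 and MMP-9 bands quantified by densitometry.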

Data set [2] relates to HT-29. Kind of data set: Antiangiogenic activity in human HT-29 cells assessed as decrease in secreted MMP2 activity at 1 to 20 uM after 24 hrs by gelatin zymography. Type of data set: functional, cell-based. Summed up: as §1
In data set [3] the test system is HUVEC. As to the kind of experiment: Inhibition of Akt/mTOR signalling in VEGF-induced HUVEC assessed as reduction in AKT phosphorylation at Ser473 residue at 1 to 20 uM pre-incubated for 1.5 hrs followed by VEGF stimulation and measured after 30 mins by Western blot analysis. The conditions noted are these: Homo sapiens. Format: cell-based. In a few lines: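 HUVECs were starved overnight, pretreated 1.5 h with 1, 5, 10 or 20 μM, then stimulated with VEGF (50 ng/mL) for 30 min. Lysates were equalized by Bradford assay, about 20 μg protein was resolved on gradient SDS-PAGE and immunoblotted with phospho-specific antibodies. Detection by HRP secondary antibodies and ECL.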
(Immunoblotting shows a protein as a band on a membrane.)

For data set [4], the system named is HT-29. As to the kind of experiment: Induction of apoptosis in human HT-29 cells assessed as late apoptotic cells at 10 uM after 24 hrs by Annexin V-FITC/propidium iodide staining based flow cytometric analysis (reference value: 13.4%). Format: cell-based. The conditions noted are these: ht-29, 24 h. In general terms: In flow cytometry, cells or beads pass a laser one at a time.

In data set [5] the test system is HT-29. Kind of data set: Downregulation of MMP9 expression in human HT-29 cells after 24 hrs by immunoblot analysis. Type of data set: functional, cell-based.
For data set [6], the system named is HUVEC. Kind of data set: Induction of apoptosis in VEGF-stimulated HUVEC assessed as PARP cleavage at 1 to 20 uM by Western blot analysis. Type of data set: cell-based. As to conditions: human.
The test system of data set [7] is HUVEC. As to the kind of experiment: Antimigratory activity in HUVEC assessed as reduction in VEGF-induced cell migration at 1 to 2.5 uM by wound healing assay. The conditions noted are these: Homo sapiens, TDE = time-dependent effect.

Take `COc1ccc(NC(=O)c2cccc(/C=C3\CC(=O)N(c4ccc(C)cc4)C3=O)c2)cc1`: the inhibition entry in the data set on HT-29 [1], with HT-29 [2] and in the data set on HUVEC [3] was “Active” throughout. Also, the Activity in the data set on HT-29 [4] is reported as 19%; in the data set on HUVEC [6] it was “Non-Toxic”. Further, the inhibition entry in the data set with HT-29 [5] was “Dose-dependent effect”; with HUVEC [7], “Tde”.
